Screens as filed in PubChem.
UCH37 inh – inhibitors of human deubiquitinating enzyme UCH37 | purified proteasome/UCH37, Ub-AMC cleavage fluorescence | inhibition, % (no concentration beside the values) | 0.33% of 330,000 active | AID 588478;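 active = mean inhibition over replicate wells above about 20%, limit read from the data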
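Assay system: Proteasome-bound UCH37. Buffer or medium: pH 7.4 Tris-HCl (50 mM) with ovalbumin, ATP-MgCl2, DTT. Incubation: 30 min preincubation with enzyme, 25 min cleavage at room temperature. Measured by: fluorescence, ex 355 nm, em 460 nm. Read-out basis: percent inhibition. Control set: wells without proteasome as full block, compound-free enzyme plus substrate as uninhibited.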
NSD2 HMT inh – inhibitors of human histone methyltransferase NSD2; O96028; NSD2 peptide methylation, AlphaScreen, 120 min; inhibition, % at 12.5 µM; 0.54% of 310,000 active; in the data active = inhibition above about 50%
FGF22 binding – shifts melting point of recombinant human FGF22; recombinant FGF22 thermal shift, SYPRO orange fluorescence; percent of sucrose octasulfate shift, DMSO zero; activity (Tm shift, normalised), % at 9.99 µM; 1.5% of 340,000 active;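 active = mean Tm shift, scaled 0 neutral to 100 positive control, at about 1.3% or above, every replicate too, limit read from the data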
CASP6 VEID inh – blocks human caspase-6 cleavage activity. P55212. purified caspase-6, Z-VEID-R110 cleavage fluorescence. inhibition, % at 12.5 µM. 0.53% of 350,000 active. AID 686996;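 active = mean inhibition across replicates at least about 35%, with every replicate also reaching that limit, limit read from the data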
SIRT5 block – blocks human SIRT5 desuccinylation of peptide | 1.1% of 330,000 active | inhibition, % at 15 µM | Purified SirT5, succinyl-peptide AMC, trypsin-coupled fluorescence | Q9NXA8; in the data active = inhibition above about 15%
Each line names hits and unclear results; the compound was inactive in the other large screens. This is a sample that favours compounds with a hit; in the whole collection about 2.6% have one here.

O=C(Nc1ccc(-c2ccccc2)cc1)[C@H]1[C@H](CO)[C@H]2Cn3c(cccc3=O)[C@H]2N1CC1CCCCC1	SIRT5 block 102 (no result: UCH37 inh, NSD2 HMT inh, CASP6 VEID inh)
C[C@@H]1CN([C@H](C)CO)C(=O)c2cccc(NS(=O)(=O)c3ccccc3)c2O[C@H]1CN(C)C(=O)Nc1ccc(F)cc1	none (no result: UCH37 inh, NSD2 HMT inh)
CCOC(=O)c1c(C)[nH]c(C)c1C(=O)COC(=O)c1cc(OC)c(OC)cc1OC	SIRT5 block 19
CCOc1ccccc1CN1CCN(Cc2ccc(C)o2)C(CCO)C1 (configuration not stated)	FGF22 binding 43
CO[C@@H]1CN(C)C(=O)c2cc(NC(=O)C3CCC3)ccc2OC[C@@H](C)N(Cc2ccccn2)C[C@@H]1C	none (no result: UCH37 inh, NSD2 HMT inh)
CNC(=S)Nc1ccc(-c2nc3ccc(C)cc3s2)cc1	FGF22 binding 22
COc1cccc(CNC(=O)C[C@@H]2CC[C@H](NS(=O)(=O)c3ccccc3OC)[C@@H](CO)O2)c1	none (no result: UCH37 inh, NSD2 HMT inh)
N#C/C(=C(/O)CSc1ccccn1)c1nc2ccccc2s1	none
CCOC(=O)C1=CC[C@@H](c2cccc(C)c2)N(S(=O)(=O)c2ccc(C)cc2)[C@H]1C(=O)OCC	none (no result: NSD2 HMT inh, SIRT5 block)
O=C(CC(C(=O)O)P(=O)(c1ccccc1)c1ccccc1)c1ccccc1 (configuration not stated)	FGF22 binding 43
Cc1cc(NC(=O)COC(=O)[C@@H](NS(=O)(=O)c2ccccc2)C(C)C)no1	FGF22 binding 43
O=C(C[C@@H]1CC[C@H](NC(=O)NC2CCCC2)[C@H](CO)O1)NCc1ccc(F)cc1	none (no result: UCH37 inh, NSD2 HMT inh)
CNC[C@H](O)c1ccc(O)c(O)c1	none (no result: NSD2 HMT inh, CASP6 VEID inh)
C[C@H](CO)N1C[C@H](C)[C@@H](CN(C)C(=O)Nc2ccc(C(F)(F)F)cc2)Oc2c(NC(=O)c3cnccn3)cccc2C1=O	none (no result: UCH37 inh, NSD2 HMT inh)
O=C1CN(S(=O)(=O)c2ccccc2)C[C@H]2[C@H](c3ccc(Br)cc3)[C@H](CO)N12	none (no result: UCH37 inh, NSD2 HMT inh)
O=C(O)/C(=C\c1cccc([N+](=O)[O-])c1)c1ccc(S(=O)(=O)N2CCCCC2)s1	CASP6 VEID inh 41
O=C(C(=O)N1CCCCCC1)c1c[nH]c2ccccc12	none (no result: SIRT5 block)
COC(=O)c1ccc(/C=N\N2CCN(Cc3ccc(C)cc3)CC2)cc1	none (no result: UCH37 inh)
CN1CCN(NC(=O)NC2CCCCC2)CC1	CASP6 VEID inh 41
Cc1cc(C)c2nc(N3CCC(C(=O)NCCCN4CCCCC4)CC3)sc2c1	none (no result: NSD2 HMT inh, FGF22 binding, CASP6 VEID inh, SIRT5 block)
O=C1Nc2cc(C(=O)NCCN3CCCCCC3)ccc2S/C1=C\c1ccccc1	CASP6 VEID inh 99
CCOc1ccc(C=NNC(=O)c2nnn(-c3nonc3N)c2CN2CCC(C)CC2)cc1	none (no result: NSD2 HMT inh, FGF22 binding, CASP6 VEID inh, SIRT5 block)
O=C1C2C3C=CC(CC3)C2C(=O)N1/N=C/c1ccco1 (configuration not stated)	FGF22 binding 44 (no result: UCH37 inh)
Cc1ccc(NC(=O)CN(C)C(=O)c2ccc(NC(=O)CC3SC(N4CCCC4)=NC3=O)cc2)cc1 (configuration not stated)	FGF22 binding 44 (no result: NSD2 HMT inh)
CC(C)CC(=O)NN=Cc1c(N)n(C)c(=O)n(C)c1=O	none (no result: NSD2 HMT inh, FGF22 binding, CASP6 VEID inh, SIRT5 block)
COc1ccc(C(=O)Nc2cccc3cccnc23)cc1OC	SIRT5 block 20
CC(=O)N(C)C[C@H]1Oc2cc(C#CC(C)(C)O)ccc2S(=O)(=O)N([C@H](C)CO)C[C@H]1C	none (no result: UCH37 inh, NSD2 HMT inh)
CCOC(=O)c1cc(-c2ccc(N3CCOCC3)cc2)nn1-c1ccccc1C(=O)O	CASP6 VEID inh 40 (no result: UCH37 inh, NSD2 HMT inh)
C=CCON/C(CCC)=C1\C(=O)C(C(=O)OC)C(C)(C)CC1=NC (configuration not stated)	FGF22 binding 44
CCC(=O)N1CC2(CCN(C(=O)Nc3ccccc3F)CC2)c2c([nH]c3cc(OC)ccc23)[C@H]1CO	none (no result: UCH37 inh, NSD2 HMT inh)
C[C@H](CO)N1C[C@H](C)[C@@H](CN(C)Cc2ccccc2)Oc2c(NC(=O)NC3CCCCC3)cccc2C1=O	none (no result: UCH37 inh, NSD2 HMT inh)
COc1cc(CNCc2cccnc2)ccc1OCc1ccccc1	none
O=C(/C=C/c1ccccc1)Nc1cccc(S(=O)(=O)Nc2ccccc2F)c1	SIRT5 block 25.3
O=C(C[C@H]1C[C@@H]2c3cc(NS(=O)(=O)c4ccc(F)cc4)ccc3O[C@@H]2[C@@H](CO)O1)NCc1ccc(-c2ccccc2)cc1	SIRT5 block 17 (no result: UCH37 inh, NSD2 HMT inh, FGF22 binding)
CCOCCCNc1nc(C(F)(F)F)nc2c1nnn2Cc1ccccc1Cl	none
CCN1CCN(C(=O)CSc2nc(N)cc(N)n2)CC1	FGF22 binding 44 (no result: CASP6 VEID inh)
